A short description of test [1]: inhibitors of TNFa-induced NFkB p65 translocation, primary screen, imaging, HUVEC, MLSMR starter and 10KST1 sets (AID 438;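 active = inhibition above 20% together with a positive visual image hit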;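 also: compound added about 3h40 before a 20 min TNFalpha stimulation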;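 as to inhibition: signal is the nuclear over cytoplasmic p65 intensity ratio per well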). The following applies: HUVEC TNFa-induced p65 nuclear translocation; cell count: measured here: nuclei count (cytotoxicity indicator), at 2.08 µM; inhibition: at 2 µM, stronger effect = higher value, 0% TNFa-plus-vehicle, 100% no-TNFa wells.
A short description of test [2]: inhibitors of mutant huntingtin aggregation, primary screen, imaging, exon1htt(103Q)mCFP cells, high-content imaging (AID 483;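 active = visual image review flags a hit and inhibition of aggregation exceeds 20%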;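 also: compound exposure lasted 3 days before fixation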;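 as to nuclei count: percent of the per-plate median nuclei count of sample wells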). The note with it: exon1htt(103Q)mCFP cell line, aggregate imaging, at 2 µM; inhibition of aggregation: stronger effect = higher value; nuclei count: measured here: cell count, toxicity.
A short description of test [3]: inhibitors of E-selectin induction by TNFa, primary screen, imaging, HUVEC, immunofluorescence, MLSMR starter and 10KST1 sets (AID 487;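 active = visually confirmed hit in the image check and inhibition above 20%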;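 as to inhibition: signal is fraction of cell area covered by stained E-selectin grains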;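 as to nuclei count: 100% = median nuclei count of all wells on the same plate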). The following applies: HUVEC TNFalpha-induced E-selectin immunofluorescence imaging, at 2 µM; inhibition: stronger effect = higher value; nuclei count: measured here: cell number, toxicity.
Test [4] addresses Voltage-gated potassium channel subunit beta-2 (Rattus norvegicus) (UniProt P62483). Briefly: KvBeta enzyme negative modulators, primary screen, biochemical, NADPH fluorescence (AID 622;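 active = fluorescence slope higher than the sample average by over 3 SD, cut at about -0.22 in these data, passing the limit was not always enough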;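 also: slope of raw intensity against log time taken from 70 to 1610 s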). The note with it: recombinant KvBeta, 4-cyanobenzaldehyde reduction, at 10 µM, stronger effect = higher value.
The target is the same in test [5]. Briefly: KvBeta positive modulators, primary screen, biochemical, NADPH fluorescence (AID 623;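 active = NADPH fluorescence slope more negative than the mean of all samples by about 3 SD, 99.7% confidence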;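 also: fluorescence intensity change per second fitted from 20 to 320 s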). The following applies: Recombinant KvBeta, NADPH fluorescence decrease slope, 10 min; at 10 µM; stronger effect = lower value.
Test [6] concerns the target Muscarinic acetylcholine receptor M4 (Homo sapiens) (UniProt P08173). Briefly: compounds altering M4/GIRK thallium flux, either direction, primary screen, M4 allosteric agonist project, cell-based, HEK293 M4/GIRK, BTC-AM (AID 625).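 Also: thallium influx through GIRK channels coupled to M4 in HEK293 cells with BTC-AM dye.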 The following applies: at 10 µM, actives lie on both sides. In a few lines:
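Assay system: HEK293 cells with M4 receptor and GIRK channels / Controls: carbachol and DMSO controls / Schedule: 1 h dye loading, 2 min kinetic read / Technique: kinetic fluorescence with BTC-AM dye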

The nature of test [7]: inhibitors of Sendai virus-induced IRF3 signaling, primary screen, TLR/RLR signaling modifier project, cell-based, Sendai virus stimulus, luciferase, 10K MLSCN set (AID 602276;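 active = inhibition at or above 50% at 10 µM; inactive = inhibition below 50%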;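 also: firefly luciferase from ISG56 promoter only with Renilla not read in this screen; 0% = Sendai virus plus DMSO and 100% = medium plus DMSO without virus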). The following applies: HEK293 RL24 IRF3 luciferase reporter, at 10 µM, stronger effect = higher value.
Test [8] is described as follows: inhibitors of poly I:C-induced TLR3 signaling, primary screen, cell-based, poly I:C stimulus, luciferase, 10K MLSCN set (AID 602277;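 active = inhibition of the reporter signal at or above 50%; inactive = inhibition below 50%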). The following applies: HEK293-TLR3 RL24 IRF3 luciferase reporter, at 10 µM, stronger effect = higher value.

SMILES strings stand for the structures. Calls of active or inactive are those of the source.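 The calls were made as follows, unless noted: active = fluorescence slope after compound addition differing from the mean of all tested samples at 99.7% confidence, mostly higher but some lower; inactive = the rest.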

Consider 14 compounds from PubChem BioAssay.

Muscarinic acetylcholine receptor M4 (Homo sapiens), sequence (P08173 whole entry, looked up): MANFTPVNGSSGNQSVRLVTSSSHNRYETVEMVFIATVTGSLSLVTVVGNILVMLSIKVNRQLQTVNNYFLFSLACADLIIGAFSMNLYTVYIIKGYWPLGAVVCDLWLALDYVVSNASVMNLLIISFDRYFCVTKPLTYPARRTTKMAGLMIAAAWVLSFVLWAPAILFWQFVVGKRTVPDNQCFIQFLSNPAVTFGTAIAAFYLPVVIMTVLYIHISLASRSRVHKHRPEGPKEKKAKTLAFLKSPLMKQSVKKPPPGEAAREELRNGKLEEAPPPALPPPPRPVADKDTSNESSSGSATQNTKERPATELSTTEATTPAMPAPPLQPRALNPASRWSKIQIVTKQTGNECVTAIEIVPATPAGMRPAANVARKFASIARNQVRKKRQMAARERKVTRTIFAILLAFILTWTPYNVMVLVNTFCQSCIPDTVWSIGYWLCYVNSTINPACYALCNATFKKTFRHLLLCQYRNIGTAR
Voltage-gated potassium channel subunit beta-2 (Rattus norvegicus), sequence (P62483 whole entry, looked up): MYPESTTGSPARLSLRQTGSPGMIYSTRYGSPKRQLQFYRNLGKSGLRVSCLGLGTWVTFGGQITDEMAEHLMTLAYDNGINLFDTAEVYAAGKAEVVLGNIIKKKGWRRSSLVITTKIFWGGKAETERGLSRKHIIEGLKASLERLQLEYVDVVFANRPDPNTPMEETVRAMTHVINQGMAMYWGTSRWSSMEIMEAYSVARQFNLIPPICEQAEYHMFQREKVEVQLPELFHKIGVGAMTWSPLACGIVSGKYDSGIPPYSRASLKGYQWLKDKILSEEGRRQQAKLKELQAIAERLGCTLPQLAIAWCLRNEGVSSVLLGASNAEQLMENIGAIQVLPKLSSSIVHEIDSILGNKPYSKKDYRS

Consider `CC(OC1=CC(=O)CCC1)C(=O)c1ccccc1` (centres undefined), for which, in test [1], the cell count was found to be 370. For the same compound, the inhibition – broadly, the drop in the measured response relative to a control, in per cent – was 10.4% (inactive) in test [1], 24.1% (inactive) in test [3], 14.1% (inactive) in test [7] and 18.3% (inactive) in test [8]. Further, the inhibition of aggregation in test [2] was 36.6% (active). The values for the nuclei count in test [2] and in test [3] were 64.2% and 72.3%, respectively. The fluorescence slope in test [4] is -0.569 (inactive); in test [6], 0.00642 (inactive). The NADPH fluorescence slope in test [5] is 1.9e-05 (inactive).

For `CCCCOc1ccc(C(=O)Nc2ccc(N3CCN(C(=O)C(C)C)CC3)cc2)cc1`, the cell count in test [1] was 825. Besides, the inhibition was -3.3% (inactive) in test [1], -59.7% (inactive) in test [3], 13.8% (inactive) in test [7] and -10.4% (inactive) in test [8]. In addition, the inhibition of aggregation in test [2] is -19.5% (inactive). Further, the results for the nuclei count in test [2] and in test [3] were 92.4% and 115%, respectively. Moreover, the fluorescence slope is -0.44 (inactive) in test [4] and 0.0053 (inactive) in test [6]. Moreover, the NADPH fluorescence slope in test [5] is -1.7e-05 (inactive).

For the compound `Cc1cc(C(F)F)n2ncc(C(=O)NC3CCCCCC3)c2n1`, the cell count in test [1] was 354. Besides, the inhibition is 0% (inactive) in test [1], 1.4% (inactive) in test [3], 15.9% (inactive) in test [7] and 15.5% (inactive) in test [8]. Moreover, in test [2], the inhibition of aggregation was -4.8% (inactive). The figures for the nuclei count in test [2] and in test [3] were 106% and 113%, respectively. Besides, the fluorescence slope was -0.569 (inactive) in test [4] and 0.00445 (inactive) in test [6]. In test [5], the NADPH fluorescence slope is -7.1e-05 (inactive).

For the compound `CCCCCOC(=O)CSc1nnc(-c2cc(OC)c(OC)c(OC)c2)o1`, in test [1], the cell count stood at 747. Further, the inhibition was -21.6% (inactive) in test [1], -73.6% (inactive) in test [3], 3.74% (inactive) in test [7] and 10.4% (inactive) in test [8]. Besides, the inhibition of aggregation in test [2] is 16.3% (inactive). The nuclei count in test [2] is 116%; in test [3] it was 119%. Besides, the fluorescence slope in test [4] was -0.363 (inactive); in test [6] it was 0.00542 (inactive). Further, the NADPH fluorescence slope in test [5] was -3.4e-05 (inactive).

For the compound `COC(=O)c1cnn2c(C(F)(F)F)cc(-c3ccco3)nc12`, the cell count in test [1] was determined as 246. Besides, the inhibition in test [1] was 0.2% (inactive); in test [3] it was 42.4% (inactive); in test [7], 8.92% (inactive); in test [8], 9.22% (inactive). Besides, the inhibition of aggregation in test [2] is 38.2% (inactive). Further, the nuclei count in test [2] came out at 75.8%; in test [3], 72.5%. The fluorescence slope in test [4] is -0.276 (inactive); in test [6], 0.00336 (inactive). The NADPH fluorescence slope in test [5] is -8.1e-06 (inactive).

Take `CCN(CCO)C1CC(=O)N(c2ccccc2C)C1=O` (centres undefined): the cell count in test [1] came to 486. Also, the inhibition in test [1] is 7.7% (inactive); in test [3] it was -126% (inactive); in test [7] it was 4.48% (inactive); in test [8], 13% (inactive). In test [2], the inhibition of aggregation was 12.4% (inactive). Further, the nuclei count came out at 104% in test [2] and 145% in test [3]. For the same compound, the fluorescence slope in test [4] was -0.321 (inactive); in test [6], 0.00663 (inactive). Besides, the NADPH fluorescence slope in test [5] was -3.6e-05 (inactive).

Regarding `COc1cccc(N2CCN(CC(=O)NCc3cccs3)CC2)c1`, in test [1], the cell count came out at 702. The inhibition in test [1] is -27.6% (inactive); in test [3], 24.5% (inactive); in test [7], 21.2% (inactive); in test [8], -6.45% (inactive). In addition, in test [2], the inhibition of aggregation is 20.4% (inactive). In addition, the nuclei count came to 100% in test [2] and 99.5% in test [3]. For the same compound, the fluorescence slope in test [4] is -0.318 (inactive); in test [6] it was 0.00733 (inactive). Further, the NADPH fluorescence slope in test [5] is -1.7e-05 (inactive).

For `C1=CC2CC1CC2CN1CCN(c2ccccc2)CC1` (centres undefined), the cell count in test [1] was 411. For the same compound, the inhibition is 1.5% (inactive) in test [1], -37.7% (inactive) in test [3], 2.18% (inactive) in test [7] and 4.2% (inactive) in test [8]. Besides, in test [2], the inhibition of aggregation was -19.6% (inactive). Besides, the nuclei count turned out to be 114% in test [2] and 100% in test [3]. For the same compound, the figures for the fluorescence slope in test [4] and in test [6] were -0.479 (inactive) and 0.00448 (inactive), respectively. In addition, in test [5], the NADPH fluorescence slope was -2.1e-05 (inactive).

Consider `CCOC(=O)C1CCCN(S(=O)(=O)c2cccs2)C1` (centres undefined), for which, in test [1], the cell count turned out to be 243. The inhibition in test [1] was 11.2% (inactive); in test [3], -8.8% (inactive); in test [7], -3.56% (inactive); in test [8], 4.98% (inactive). Further, in test [2], the inhibition of aggregation is -5.5% (inactive). In addition, the results for the nuclei count in test [2] and in test [3] were 95.8% and 95.2%, respectively. The fluorescence slope in test [4] is -0.479 (inactive); in test [6], 0.00471 (inactive). Besides, the NADPH fluorescence slope in test [5] was 1.6e-05 (inactive).

For the compound `CSc1cccc(NC(=O)C2CCCN2S(=O)(=O)c2ccc3c(c2)CCC(=O)N3)c1` (centres undefined), in test [1], the cell count was 571. The inhibition is -6.9% (inactive) in test [1], -72.3% (inactive) in test [3], 4.83% (inactive) in test [7] and 8.19% (inactive) in test [8]. Further, the inhibition of aggregation in test [2] is -43.4% (inactive). Moreover, the nuclei count stood at 99.9% in test [2] and 108% in test [3]. Besides, the results for the fluorescence slope in test [4] and in test [6] were -0.456 (inactive) and 0.00486 (inactive), respectively. In addition, in test [5], the NADPH fluorescence slope is 4.1e-06 (inactive).

With `CCC1Cc2c(nc3c4c(nc(N5CCOCC5)c(C#N)c24)NC(C)=N3)O1` (centres undefined), the cell count in test [1] is 657. Besides, the inhibition is 0.8% (inactive) in test [1], 43.9% (inactive) in test [3], 14.3% (inactive) in test [7] and 1.06% (inactive) in test [8]. In addition, the inhibition of aggregation in test [2] is 7.2% (inactive). Further, the nuclei count in test [2] worked out at 92.3%; in test [3], 97.4%. For the same compound, the figures for the fluorescence slope in test [4] and in test [6] were -0.35 (inactive) and 0.00571 (inactive), respectively. In test [5], the NADPH fluorescence slope is -1.8e-05 (inactive).

For `Cc1cccc2cc(CN(Cc3nnnn3Cc3ccco3)C3CCCC3)c3nnnn3c12`, the cell count in test [1] is 719. Moreover, the inhibition in test [1] is -2.8% (inactive); in test [3], -14% (inactive); in test [7], 9.99% (inactive); in test [8], 13% (inactive). The inhibition of aggregation in test [2] is 4.4% (inactive). Further, the nuclei count was found to be 113% in test [2] and 116% in test [3]. Also, the fluorescence slope in test [4] was -0.451 (inactive); in test [6], 0.00551 (inactive). The NADPH fluorescence slope in test [5] was 3.4e-05 (inactive).

As to `CCCn1cnc2c(c1=O)c1nc3ccccc3nc1n2Cc1ccccc1OC`, the cell count in test [1] amounted to 499. Further, the inhibition was -7.5% (inactive) in test [1], -68.4% (inactive) in test [3], -9.22% (inactive) in test [7] and 101% (active) in test [8]. In addition, the inhibition of aggregation in test [2] is 4.9% (inactive). Moreover, the nuclei count in test [2] was 95%; in test [3] it was 130%. In addition, the fluorescence slope was -0.483 (inactive) in test [4] and 0.00653 (inactive) in test [6]. Also, the NADPH fluorescence slope in test [5] was -1.8e-05 (inactive).

`O=C(O)c1cccc(CN2C(=O)SC(Nc3ccccc3)C2=O)c1` (centres undefined): the cell count in test [1] turned out to be 510. In addition, the inhibition in test [1] was 3.6% (inactive); in test [3] it was 39.4% (inactive); in test [7], 8.76% (inactive); in test [8] it was 18.9% (inactive). In addition, in test [2], the inhibition of aggregation is 5.6% (inactive). For the same compound, the nuclei count in test [2] and in test [3] was 108% in each case. In addition, the fluorescence slope was -0.405 (inactive) in test [4] and 0.00521 (inactive) in test [6]. Moreover, in test [5], the NADPH fluorescence slope is 6.9e-06 (inactive).
